Series [1] is described as follows: AUC in fasted healthy human at 400 mg administered as single dose suspension coadministered with acidic carbonated beverage. It is filed as ADME, organism-based. The settings on record: plasma. The method, boiled down:
(§1)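 This was a four-way crossover in 12 healthy subjects with 7–10 day washouts. Each took one fasting 400 mg oral suspension dose, with 12 oz ginger ale and/or esomeprazole 40 mg once each morning on days −2 to 1, with dosing on day 1. Plasma was sampled 0–168 h and measured by LC-MS/MS (LLOQ 5.00 ng/ml). Analysis was noncompartmental, with CL/F = dose/AUC_I and V/F = (CL/F)/K.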

Series [2] in a line: AUC in fasted healthy human at 400 mg administered as single dose suspension. The series is classed as ADME, organism-based. The settings on record: plasma.
The nature of series [3]: AUC in fasted healthy human at 400 mg administered as single dose suspension after consumption of high fat meal. The series is classed as ADME, organism-based. The settings on record: plasma. The method, boiled down:
(§2)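 In a crossover of 12 healthy subjects, each took a single 400 mg oral suspension dose 5 min before, midway through (about 10 min into a 20-min meal), or 20 min after a high-fat meal of about 50 g fat. Plasma was drawn 0–168 h and measured by LC-MS/MS. Parameters are noncompartmental, with AUC to the last measurable time.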

The nature of series [4]: Tmax in fasted healthy human at 400 mg administered as single dose suspension coadministered with proton pump inhibitor. The series is classed as ADME, organism-based. The conditions noted are these: in vivo. Summed up: (§3)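 Single oral suspension dose in fasting healthy volunteers, alone, with 12 oz ginger ale, after esomeprazole 40 mg once each morning days −2 to 1, or both; four-way crossover, 7–10-day washout. EDTA plasma 0–168 h. LC-MS/MS (LLOQ 5.00 ng/ml). t1/2 = ln(2)/K from terminal log-linear regression; Tmax median.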

A short description of series [5]: Tmax in fasted healthy human at 400 mg administered as single dose suspension coadministered with acidic carbonated beverage and proton pump inhibitor. The conditions noted are these: in vivo. The series is classed as ADME, organism-based. Summed up: as §3
Series [6] in a line: Half life in fasted healthy human at 400 mg administered as single dose suspension. The conditions noted are these: in vivo. It is filed as ADME, organism-based. Summed up: as §3
A short description of series [7]: Half life in fasted healthy human at 400 mg administered as single dose suspension after 20 mins after consumption of high fat meal. The series is classed as ADME, organism-based. The settings on record: in vivo. The method, boiled down: (§4)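 Single oral suspension dose in healthy volunteers while fasting, 5 min before, midway through (about 10 min into a 20-min meal), or 20 min after a high-fat meal (approx 50 g fat); four-way crossover, 7–10-day washout. Plasma 0–168 h by LC-MS/MS (LLOQ 5.00 ng/ml). t1/2 = ln(2)/K; Tmax median.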

A short description of series [8]: Half life in fasted healthy human at 400 mg administered as single dose suspension after consumption of high fat meal. The series is classed as ADME, organism-based. The settings on record: in vivo. Summed up: as §4
The nature of series [9]: Apparent volume of distribution in fasted healthy human at 400 mg administered as single dose suspension coadministered with proton pump inhibitor. The series is classed as ADME, organism-based. The conditions noted are these: in vivo, read-out: Vc/F. The method, boiled down:
as §1

Series [10] is described as follows: Apparent volume of distribution in fasted healthy human at 400 mg administered as single dose suspension 5 mins before consumption of high fat meal. It is filed as ADME, organism-based. The settings on record: in vivo, read-out: Vc/F. Summed up: as §2
The nature of series [11]: Apparent volume of distribution in healthy human at 400 mg administered as single dose suspension coadministered with nutritional supplement and 10 mg metoclopramide. The series is classed as ADME, organism-based. The conditions noted are these: in vivo, po, read-out: Vc/F. Summed up: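 A three-way crossover in 13 healthy subjects gave one 400 mg oral suspension dose with a nutritional supplement, either alone, with metoclopramide 10 mg orally three times daily on the day before and the day of dosing, or with a single 4 mg dose of loperamide. Plasma was taken 0–168 h for LC-MS/MS. Analysis was noncompartmental.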

Series [12] relates to Homo sapiens. As to the kind of experiment: Toxicity in healthy human assessed as adverse events at 400 mg administered as single dose suspension 5 mins before consumption of high fat meal. The settings on record: in vivo. The series is classed as organism-based. Summed up: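 Healthy volunteers monitored for adverse events, vital signs, clinical laboratory values and 12-lead ECG. Adverse events tabulated by body system or organ class and severity and summarized by treatment across the crossover regimens.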

Series [13] has as its system Homo sapiens. Briefly: Toxicity in healthy human assessed as nausea at 400 mg administered as single dose suspension coadministered with nutritional supplement. The series is classed as organism-based. The conditions noted are these: in vivo. The method, boiled down: (§5)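 Three-way randomized crossover in 13 healthy volunteers with a 7- to 10-day washout. Each period was one 400-mg oral posaconazole suspension dose with a nutritional supplement. Metoclopramide 10 mg was given orally three times daily on the day before and the day of dosing; loperamide was a single 4 mg. Safety was assessed from adverse events, tabulated by body system and severity per treatment.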

The subject of series [14] is Homo sapiens. Briefly: Toxicity in healthy human assessed as fatigue at 400 mg administered as single dose suspension coadministered with nutritional supplement and 10 mg metoclopramide. The series is classed as organism-based. The conditions noted are these: in vivo. The method, boiled down:
as §5

Series [15] has as its system Homo sapiens. Briefly: Toxicity in healthy human assessed as dizziness at 400 mg administered as single dose suspension coadministered with nutritional supplement and 10 mg metoclopramide. The conditions noted are these: in vivo. It is filed as organism-based. The method, boiled down:
as §5

Series [16] has as its system Homo sapiens. Briefly: Toxicity in healthy human assessed as dizziness at 400 mg administered as single dose suspension coadministered with nutritional supplement and 4 mg loperamide as two 2 mg tablets. The conditions noted are these: in vivo. The series is classed as organism-based. The method, boiled down:
as §5

Structures are written as SMILES.

Consider `CC[C@@H]([C@H](C)O)n1ncn(-c2ccc(N3CCN(c4ccc(OC[C@@H]5CO[C@@](Cn6cncn6)(c6ccc(F)cc6F)C5)cc4)CC3)cc2)c1=O` [POSACONAZOLE], for which the AUC in series [1] came out at 9610 ng·h/mL; in series [2], 4280 ng·h/mL; in series [3], 21000 ng·h/mL. The Tmax in [4] and in [5] was 6 h in each case. Also, the half-life was 27.4 h in series [6], 22.6 h in series [7] and 22.6 h in series [8]. Besides, the values for the Vd/F in series [9], in series [10] and in series [11] were 4350 L, 1900 L and 2280 L, respectively. The Activity in [12] came out at 25%; in [13], 23%; in series [14], 15%; in [15] it was 15%; in [16], 15%.

(Values after ChEMBL document CHEMBL1671645, “Pharmacokinetics and absorption of posaconazole oral suspension under various gastric conditions in healthy volunteers” (Antimicrob Agents Chemother, 2009).)
